Source: paper PMC4335074 (Clinical cancer research : an official journal of the …, 2014)
Read-outs that look alike come from different tables or passages of the source.

Assays:
[1] = test system: pT202/Y204 ERK; experiment: Immunoblotting of downstream signalling biomarkers in HCT116 cells; assay type: cell-based, Human; conditions: HCT116, 24 hours, immunoblot
Method in brief: (§1)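 HCT116 colon cancer cells (KRAS G13D; from ATCC, STR-authenticated) were exposed for 24 h to the AKT-inhibitor test compound, the MEK-inhibitor test compound, or both together, each at set concentrations, before immunoblot analysis of phospho-markers.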

[2] = test system: pS235/236 S6 ribosomal protein (S6RP); experiment: as above; assay type: cell-based, Human; conditions: HCT116, 24 hours, immunoblot
Method in brief: as §1

[3] = test system: pT70 4E-BP1; experiment: as above; assay type: cell-based, Human; conditions: HCT116, 24 hours, immunoblot
Method in brief: as §1

[4] = test system: pS473 AKT; experiment: as above; assay type: cell-based, Human; conditions: HCT116, 24 hours, immunoblot
Method in brief: as §1

[5] = Phase I combination study: pharmacokinetics; assay type: in vivo, human; conditions: for Cmax: selumetinib 100 mg QD, combination MTD cohort
[6] = test system: AKT 1; conditions: cited from earlier work
[7] = test system: AKT 2; conditions: cited from earlier work
[8] = test system: AKT 3; conditions: cited from earlier work
[9] = test system: CYP1A2; conditions: no reference given; cited from earlier work
[10] = test system: CYP2C19; conditions: no reference given; cited from earlier work
[11] = test system: CYP3A4; conditions: no reference given; cited from earlier work
[12] = test system: P-glycoprotein; conditions: no reference given; cited from earlier work
[13] = cited from earlier work
[14] = test system: tumour pS473 AKT; conditions: MK-2206 monotherapy 60 mg QOD; cited from earlier work
[15] = preclinical models; no reference given; cited from earlier work
[16] = test system: pS473 AKT; conditions: at 57 nmol/L MK-2206, preclinical models; no reference given; cited from earlier work
[17] = test system: KRAS-mutant NSCLC; conditions: phase II, KRAS-mutant NSCLC patients; cited from earlier work
[18] = test system: MEK; conditions: non-ATP competitive; cited from earlier work
[19] = selumetinib monotherapy, cited from earlier work
[20] = test system: pERK; conditions: at 6 hours, peripheral blood mononuclear cells and paired tumour biopsies; cited from earlier work

Compound: NC1(c2ccc(-c3nc4ccn5c(=O)[nH]nc5c4cc3-c3ccccc3)cc2)CCC1 [MK-2206]
- Inhibition of pT202/Y204 ERK [1]: no effect
- Inhibition of pS235/236 S6RP [2]: no effect
- Inhibition of pT70 4E-BP1 [3]: incompletely inhibited
- Inhibition of pS473 AKT [4]: completely abrogated
- half-life ([5]; human, in vivo, oral): 61.7 ± 15.2 h
- Patients achieving target steady-state trough concentration of >57 nmol/L ([5]; in 48 hours at the 135 mg QW MTD level): 100%
- IC50 [7]: 12 nM
- IC50 [8]: 65 nM
- Inhibition of CYP1A2 [9]: neither of these drugs is a potent inhibitor
- Inhibition of CYP2C19 [10]: neither of these drugs is a potent inhibitor
- Inhibition of CYP3A4 [11]: neither of these drugs is a potent inhibitor
- P-glycoprotein inhibition [12]: only a weak inhibitor
- P-glycoprotein substrate status [12]: substrates
- Terminal half-life (t1/2) ([13]; MK-2206 monotherapy 60 mg QOD): 71.3 h
- Maximum-tolerated dose (MTD) ([13]; MK-2206 monotherapy, QOD schedule): 60 mg
- Maximum-tolerated dose (MTD) ([13]; MK-2206 monotherapy, weekly schedule): 200 mg
- Clinical toxicities ([13]; MK-2206 monotherapy): erythematous maculopapular rash and stomatitis
- Dose-limiting toxicity (DLT) ([13]; MK-2206 monotherapy): Rash
- Median suppression of post-dose tumour pS473 AKT [14]: 81%
- Inhibition of pS473 AKT [16]: > 70%

Compound: CC(=O)O[C@@]12CO[C@@H]1C[C@H](O)[C@@]1(C)C(=O)[C@H](O)C3=C(C)[C@@H](OC(=O)[C@H](O)[C@@H](NC(=O)OC(C)(C)C)c4ccccc4)C[C@@](O)([C@@H](OC(=O)c4ccccc4)[C@H]21)C3(C)C [docetaxel]
- Median overall survival (OS) [17]: 5.3 months
- Progression free survival [17]: 2.1 months

Compound: Cn1cnc2c(F)c(Nc3ccc(Br)cc3Cl)c(C(=O)NOCCO)cc21 [selumetinib]
- Inhibition of pT202/Y204 ERK [1]: blocked pT202/Y204 ERK completely
- Inhibition of pS235/236 S6RP [2]: incompletely suppressed
- Inhibition of pT70 4E-BP1 [3]: incompletely suppressed
- Inhibition of pS473 AKT [4]: did not affect
- Cmax ([5]; human, in vivo, oral, Cmax range): 554 to 2540 ng/mL
- Cmax ([5]; human, in vivo, oral, Mean Cmax): 1140 ng/mL
- IC50 [18]: 10 to 14 nM
- Inhibition of CYP1A2 [9]: neither of these drugs is a potent inhibitor
- Inhibition of CYP2C19 [10]: neither of these drugs is a potent inhibitor
- Inhibition of CYP3A4 [11]: neither of these drugs is a potent inhibitor
- P-glycoprotein inhibition [12]: not an inhibitor
- P-glycoprotein substrate status [12]: substrates
- Established dose ([19]; freebase powder formulation, BID): 100 mg
- Terminal t1/2 ([19]; hydrogen sulphate oral capsule): 5.3 h
- Clinical toxicities [19]: acneiform dermatitis, diarrhoea, fatigue, nausea, and peripheral oedema
- Dose-limiting toxicity (DLT) [19]: Rash
- Suppression of pERK [20]: observed
